Reference: ChEMBL document CHEMBL2331438, “An efficient domino reaction in ionic liquid: synthesis and biological evaluation of some pyrano- and thiopyrano-fused heterocycles” (2013)
Converted amounts (≈) assume the structure as drawn.

Tests used:
Salmonella typhi = test: Antibacterial activity against Salmonella typhi MTCC 98 after 24 hrs by broth microdilution method; assay type: functional, Salmonella enterica subsp. enterica serovar Typhi
Vibrio cholerae = test: Antibacterial activity against Vibrio cholerae MTCC 3906 after 24 hrs by broth microdilution method; assay type: functional
Streptococcus pneumoniae = test: Antibacterial activity against Streptococcus pneumoniae MTCC 1936 after 24 hrs by broth microdilution method; assay type: functional
Escherichia coli = test: Antibacterial activity against Escherichia coli MTCC 443 after 24 hrs by broth microdilution method; assay type: functional
Bacillus subtilis = test: Antibacterial activity against Bacillus subtilis MTCC 441 after 24 hrs by broth microdilution method; assay type: functional
Clostridium tetani = test: Antibacterial activity against Clostridium tetani MTCC 449 after 24 hrs by broth microdilution method; assay type: functional
[1] = Antioxidant activity assessed as ascorbic acid equivalent ferric ion reducing activity per 100 gram at 200 ug/ml by FRAP assay; assay type: functional
[2] = test system: Mycobacterium tuberculosis; test: Antimycobacterial activity against Mycobacterium tuberculosis H37Rv at 250 ug/ml; assay type: functional
Procedure, shortened: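 M. tuberculosis H37Rv tested on L.J. (Löwenstein–Jensen) medium.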

Candida albicans = test: Antifungal activity against Candida albicans MTCC 227 after 48 hrs by broth microdilution method; assay type: functional; details: MTCC 227, 48 h
Aspergillus fumigatus = test: Antifungal activity against Aspergillus fumigatus MTCC 3008 after 48 hrs by broth microdilution method; assay type: functional; details: MTCC 3008, 48 h
[3] = Salmonella enterica, MTCC 98, 24 h

CCn1cc(C(=O)O)c(=O)c2cc(F)c(N3CCNCC3)cc21 [NORFLOXACIN]
MIC (Salmonella typhi; [3]): 10 µg/mL (≈ 31.3 µM)
MIC (Vibrio cholerae; MTCC 3906, 24 h): 10 µg/mL (≈ 31.3 µM)
MIC (Streptococcus pneumoniae; MTCC 1936, 24 h): 10 µg/mL (≈ 31.3 µM)
MIC (Escherichia coli; MTCC 443, 24 h): 10 µg/mL (≈ 31.3 µM)
MIC (Bacillus subtilis; MTCC 441, 24 h): 100 µg/mL (≈ 313 µM)
MIC (Clostridium tetani; MTCC 449, 24 h): 50 µg/mL (≈ 157 µM)

Cc1nn(-c2cccc(Cl)c2)c2c1[C@@H]1c3cc4ccccc4nc3SC[C@@H]1CO2
MIC (Salmonella typhi; [3]): 100 µg/mL (≈ 238 µM)
MIC (Vibrio cholerae; MTCC 3906, 24 h): 200 µg/mL (≈ 476 µM)
MIC (Streptococcus pneumoniae; MTCC 1936, 24 h): 250 µg/mL (≈ 595 µM)
MIC (Escherichia coli; MTCC 443, 24 h): 62.5 µg/mL (≈ 149 µM)
Activity [1]: 128 mmol
inhibition at 250 µg/mL [2]: 61%
MIC (Candida albicans): > 1000 µg/mL
MIC (Bacillus subtilis; MTCC 441, 24 h): 200 µg/mL (≈ 476 µM)
MIC (Clostridium tetani; MTCC 449, 24 h): 125 µg/mL (≈ 298 µM)
MIC (Aspergillus fumigatus): 1000 µg/mL (≈ 2380 µM)

Cc1ccc(-n2nc(C)c3c2OC[C@H]2COc4ccc5c(C)cc(=O)oc5c4[C@@H]32)cc1
MIC (Salmonella typhi; [3]): 250 µg/mL (≈ 603 µM)
MIC (Vibrio cholerae; MTCC 3906, 24 h): 200 µg/mL (≈ 483 µM)
MIC (Streptococcus pneumoniae; MTCC 1936, 24 h): 250 µg/mL (≈ 603 µM)
MIC (Escherichia coli; MTCC 443, 24 h): 200 µg/mL (≈ 483 µM)
Activity [1]: 213 mmol
inhibition at 250 µg/mL [2]: 32%
MIC (Candida albicans): 1000 µg/mL (≈ 2410 µM)
MIC (Bacillus subtilis; MTCC 441, 24 h): 250 µg/mL (≈ 603 µM)
MIC (Clostridium tetani; MTCC 449, 24 h): 200 µg/mL (≈ 483 µM)
MIC (Aspergillus fumigatus): 250 µg/mL (≈ 603 µM)

Cc1cccc2cc3c(nc12)SC[C@@H]1COc2c(c(-c4ccccc4)nn2-c2ccccc2)[C@H]31
MIC (Salmonella typhi; [3]): 125 µg/mL (≈ 271 µM)
MIC (Vibrio cholerae; MTCC 3906, 24 h): 200 µg/mL (≈ 433 µM)
MIC (Streptococcus pneumoniae; MTCC 1936, 24 h): 200 µg/mL (≈ 433 µM)
MIC (Escherichia coli; MTCC 443, 24 h): 100 µg/mL (≈ 217 µM)
Activity [1]: 101 mmol
inhibition at 250 µg/mL [2]: 9%
MIC (Candida albicans): > 1000 µg/mL
MIC (Bacillus subtilis; MTCC 441, 24 h): 200 µg/mL (≈ 433 µM)
MIC (Clostridium tetani; MTCC 449, 24 h): 125 µg/mL (≈ 271 µM)
MIC (Aspergillus fumigatus): > 1000 µg/mL

Cc1nn(-c2cccc(Cl)c2)c2c1[C@@H]1c3cc4cccc(C)c4nc3SC[C@@H]1C(C)(C)O2 (single isomer, unassigned)
MIC (Salmonella typhi; [3]): 250 µg/mL (≈ 541 µM)
MIC (Vibrio cholerae; MTCC 3906, 24 h): 100 µg/mL (≈ 216 µM)
MIC (Streptococcus pneumoniae; MTCC 1936, 24 h): 100 µg/mL (≈ 216 µM)
MIC (Escherichia coli; MTCC 443, 24 h): 150 µg/mL (≈ 325 µM)
Activity [1]: 18.2 mmol
inhibition at 250 µg/mL [2]: 91%
MIC (Candida albicans): 500 µg/mL (≈ 1080 µM)
MIC (Bacillus subtilis; MTCC 441, 24 h): 200 µg/mL (≈ 433 µM)
MIC (Clostridium tetani; MTCC 449, 24 h): 1000 µg/mL (≈ 2160 µM)
MIC (Aspergillus fumigatus): 500 µg/mL (≈ 1080 µM)

GENTAMICIN
MIC (Salmonella typhi; Salmonella enterica subsp. enterica serovar Typhi): 5 µg/mL
MIC (Vibrio cholerae): 5 µg/mL
MIC (Streptococcus pneumoniae): 0.5 µg/mL
MIC (Escherichia coli): 0.05 µg/mL
MIC (Bacillus subtilis): 1 µg/mL
MIC (Clostridium tetani): 5 µg/mL

Cc1nn(-c2cccc(Cl)c2)c2c1[C@@H]1c3c(ccc4c(C)cc(=O)oc34)OC[C@@H]1C(C)(C)O2
MIC (Salmonella typhi; [3]): 200 µg/mL (≈ 432 µM)
MIC (Vibrio cholerae; MTCC 3906, 24 h): 250 µg/mL (≈ 540 µM)
MIC (Streptococcus pneumoniae; MTCC 1936, 24 h): 62.5 µg/mL (≈ 135 µM)
MIC (Escherichia coli; MTCC 443, 24 h): 200 µg/mL (≈ 432 µM)
Activity [1]: 225 mmol
inhibition at 250 µg/mL [2]: 29%
MIC (Candida albicans): 500 µg/mL (≈ 1080 µM)
MIC (Bacillus subtilis; MTCC 441, 24 h): 200 µg/mL (≈ 432 µM)
MIC (Clostridium tetani; MTCC 449, 24 h): 200 µg/mL (≈ 432 µM)
MIC (Aspergillus fumigatus): 1000 µg/mL (≈ 2160 µM)

Cc1nn(-c2ccc([N+](=O)[O-])cc2)c2c1[C@@H]1c3c(ccc4c(C)cc(=O)oc34)OC[C@@H]1C(C)(C)O2
MIC (Salmonella typhi; [3]): 125 µg/mL (≈ 264 µM)
MIC (Vibrio cholerae; MTCC 3906, 24 h): 200 µg/mL (≈ 422 µM)
MIC (Streptococcus pneumoniae; MTCC 1936, 24 h): 200 µg/mL (≈ 422 µM)
MIC (Escherichia coli; MTCC 443, 24 h): 200 µg/mL (≈ 422 µM)
Activity [1]: 138 mmol
inhibition at 250 µg/mL [2]: 88%
MIC (Candida albicans): 250 µg/mL (≈ 528 µM)
MIC (Bacillus subtilis; MTCC 441, 24 h): 200 µg/mL (≈ 422 µM)
MIC (Clostridium tetani; MTCC 449, 24 h): 200 µg/mL (≈ 422 µM)
MIC (Aspergillus fumigatus): 500 µg/mL (≈ 1060 µM)

Cc1nn(-c2ccccc2Cl)c2c1[C@@H]1c3c(ccc4c(C)cc(=O)oc34)OC[C@@H]1CO2
MIC (Salmonella typhi; [3]): 100 µg/mL (≈ 230 µM)
MIC (Vibrio cholerae; MTCC 3906, 24 h): 250 µg/mL (≈ 575 µM)
MIC (Streptococcus pneumoniae; MTCC 1936, 24 h): 100 µg/mL (≈ 230 µM)
MIC (Escherichia coli; MTCC 443, 24 h): 125 µg/mL (≈ 287 µM)
Activity [1]: 200 mmol
inhibition at 250 µg/mL [2]: 30%
MIC (Candida albicans): 1000 µg/mL (≈ 2300 µM)
MIC (Bacillus subtilis; MTCC 441, 24 h): 62.5 µg/mL (≈ 144 µM)
MIC (Clostridium tetani; MTCC 449, 24 h): 200 µg/mL (≈ 460 µM)
MIC (Aspergillus fumigatus): > 1000 µg/mL

Cc1nn(-c2ccccc2)c2c1[C@@H]1c3cc4ccccc4nc3SC[C@@H]1CO2
MIC (Salmonella typhi; [3]): 125 µg/mL (≈ 324 µM)
MIC (Vibrio cholerae; MTCC 3906, 24 h): 100 µg/mL (≈ 259 µM)
MIC (Streptococcus pneumoniae; MTCC 1936, 24 h): 200 µg/mL (≈ 519 µM)
MIC (Escherichia coli; MTCC 443, 24 h): 100 µg/mL (≈ 259 µM)
Activity [1]: 126 mmol
inhibition at 250 µg/mL [2]: 87%
MIC (Candida albicans): 500 µg/mL (≈ 1300 µM)
MIC (Bacillus subtilis; MTCC 441, 24 h): 200 µg/mL (≈ 519 µM)
MIC (Clostridium tetani; MTCC 449, 24 h): 62.5 µg/mL (≈ 162 µM)
MIC (Aspergillus fumigatus): 500 µg/mL (≈ 1300 µM)

Cc1nn(-c2cc(Cl)ccc2Cl)c2c1[C@@H]1c3c(ccc4c(C)cc(=O)oc34)OC[C@@H]1CO2
MIC (Salmonella typhi; [3]): 250 µg/mL (≈ 533 µM)
MIC (Vibrio cholerae; MTCC 3906, 24 h): 100 µg/mL (≈ 213 µM)
MIC (Streptococcus pneumoniae; MTCC 1936, 24 h): 200 µg/mL (≈ 426 µM)
MIC (Escherichia coli; MTCC 443, 24 h): 125 µg/mL (≈ 266 µM)
Activity [1]: 184 mmol
inhibition at 250 µg/mL [2]: 28%
MIC (Candida albicans): 250 µg/mL (≈ 533 µM)
MIC (Bacillus subtilis; MTCC 441, 24 h): 200 µg/mL (≈ 426 µM)
MIC (Clostridium tetani; MTCC 449, 24 h): 250 µg/mL (≈ 533 µM)
MIC (Aspergillus fumigatus): > 1000 µg/mL

CC1(C)S[C@@H]2[C@H](NC(=O)[C@H](N)c3ccccc3)C(=O)N2[C@H]1C(=O)O [AMPICILLIN]
MIC (Salmonella typhi; [3]): 100 µg/mL (≈ 286 µM)
MIC (Vibrio cholerae; MTCC 3906, 24 h): 100 µg/mL (≈ 286 µM)
MIC (Streptococcus pneumoniae; MTCC 1936, 24 h): 100 µg/mL (≈ 286 µM)
MIC (Escherichia coli; MTCC 443, 24 h): 100 µg/mL (≈ 286 µM)
MIC (Bacillus subtilis; MTCC 441, 24 h): 250 µg/mL (≈ 715 µM)
MIC (Clostridium tetani; MTCC 449, 24 h): 250 µg/mL (≈ 715 µM)

O=C(O)c1cn(C2CC2)c2cc(N3CCNCC3)c(F)cc2c1=O [CIPROFLOXACIN]
MIC (Salmonella typhi; [3]): 25 µg/mL (≈ 75.4 µM)
MIC (Vibrio cholerae; MTCC 3906, 24 h): 25 µg/mL (≈ 75.4 µM)
MIC (Streptococcus pneumoniae; MTCC 1936, 24 h): 50 µg/mL (≈ 151 µM)
MIC (Escherichia coli; MTCC 443, 24 h): 25 µg/mL (≈ 75.4 µM)

Cc1ccc(-n2nc(C)c3c2OC[C@H]2CSc4nc5c(C)cccc5cc4[C@@H]32)cc1
MIC (Salmonella typhi; [3]): 125 µg/mL (≈ 302 µM)
MIC (Vibrio cholerae; MTCC 3906, 24 h): 125 µg/mL (≈ 302 µM)
MIC (Streptococcus pneumoniae; MTCC 1936, 24 h): 200 µg/mL (≈ 484 µM)
MIC (Escherichia coli; MTCC 443, 24 h): 100 µg/mL (≈ 242 µM)
Activity [1]: 112 mmol
inhibition at 250 µg/mL [2]: 63%
MIC (Candida albicans): 1000 µg/mL (≈ 2420 µM)
MIC (Bacillus subtilis; MTCC 441, 24 h): 200 µg/mL (≈ 484 µM)
MIC (Clostridium tetani; MTCC 449, 24 h): 250 µg/mL (≈ 605 µM)
MIC (Aspergillus fumigatus): 200 µg/mL (≈ 484 µM)
